Shown is part of a subset that was picked to be rich in hits.
INS promoter act = TRM-6 insulin promoter activation. TRM-6 cells (human fetal islet line), insulin promoter eGFP reporter, imaging; plate-scaled: unstimulated 0, stimulated control 100. activation, % at 2 µM. actives 0.81% (n = 130,000);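 active means activation at 2 µM above a set limit, confirmed on inspection of the cell images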;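 further: share of cells whose green reporter signal exceeds an intensity cutoff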
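Assay system: TRM-6 insulin promoter–eGFP reporter cells / Input: 1,000 cells per well / Medium: Low-glucose (5.5 mM) medium with tamoxifen / Also added: tamoxifen inducer, 0.75 µM, in seeding medium / Timing: overnight tamoxifen, then two-day compound incubation at 37 °C / Signal: automated fluorescence imaging of paraformaldehyde-fixed, Hoechst-counterstained cells, green channel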
An asterisk follows results filed as active; [ ] = dose if it differs, or a comment.

SMILES	INS promoter act
CCCCCCC(=O)N/N=C1\CCCc2ccccc21	-7
O=C(Nc1cccc(Cl)c1)Nc1nnc(CSCCOc2ccc(Cl)cc2)s1	7
CC(=O)Nc1ccccc1C(=O)C(=O)Nc1ccc(C(=O)N2CCOCC2)cc1	-4
CCN1CCc2c(OCC(=O)Nc3ccc4c(c3)OCCO4)cccc2C1=O	5
O=C(Nc1c2c(nc3ccccc13)CCCC2)c1cccc([N+](=O)[O-])c1	380*
CCc1nnc(NC(=O)CSc2ccc(-c3ccco3)nn2)s1	115
Cc1ccc(C(=O)N/C(=C\c2ccc(-c3cccc([N+](=O)[O-])c3)o2)C(=O)NC(C)(C)C)cc1	-7
O=C(Cn1cccc1C(=O)c1ccccc1)NCc1ccc(Cl)cc1	7
CCC1CCCCN1CCCNC(=O)c1ccc2c(=O)n(Cc3ccc(OC)cc3)c(=O)[nH]c2c1 (centres undefined)	9
Nc1cccc(-c2ccc(CO)o2)c1	7
O=C(CSc1nccc(=O)[nH]1)Nc1ccc(Br)c(Cl)c1	376
COc1cccc(CNC(=O)Cn2nc(-c3ccc(Cl)cc3)ccc2=O)c1	0
CN(C)S(=O)(=O)c1ccc(C(=O)Nc2ccccc2F)cc1	7
COC(=O)Cc1ccc(NC(=O)c2cccs2)cc1	460*
Cc1ccc(S(=O)(=O)Nc2ccccc2C(N)=O)cc1	403*
Cc1cccc(C)c1N(CC(=O)N1CCN(c2ccccc2F)CC1)S(C)(=O)=O	7
COc1ccc(NC(=O)CSc2nnc(-c3ccncc3)n2C)cc1	0
Cc1ccc(-n2c(SCC(=O)N3CCOCC3)nnc2-c2cccnc2)cc1	3
CC1CCN(CCc2nc3cc(NC(=O)NC4CCCCC4)ccc3n2C)CC1	8
CCOCCCNc1nc2c(C)cccn2c(=O)c1/C=C1\SC(=S)N(CC(C)C)C1=O	223*
CCC(=O)Nc1nc2nc(C)cc(=O)n2[nH]1	-4
O=C(Oc1ccc(N(Cc2cccs2)C2=NS(=O)(=O)c3ccccc32)cc1)c1ccccc1F	-7
CC(C)CNC(=O)CC(=O)NN=C1CCCC1	-7
CCN(CCCNC(=O)C1CCN(S(=O)(=O)N2CCOCC2)CC1)c1cccc(C)c1	114
CCCCN(C(=O)Cn1nnc2ccccc21)C(C(=O)NCCOC)c1ccccc1 (centres undefined)	219
SMILES	INS promoter act
CCOC(=O)c1ccc(N=Nc2c(C)c(C#N)c(O)[nH]c2=O)cc1	0
CC(C)C[C@H](NC(=O)OC(C)(C)C)c1n[nH]c(=S)n1N	7
Cc1cc(NCCN2CCCCC2)n2c(nc3ccccc32)c1C#N	5
O=C(c1ccc(Cl)c(F)c1F)N1CCOCC1	4
CCCn1ncc([C@@H]2C[C@H]3CN(Cc4cccc(Cl)c4)C(=O)[C@]34CCCN24)c1C	133
CC1(C(=O)O)Oc2cccnc2NC1=O (centres undefined)	409*
CCN(CC)CC#CCC(C)(c1ccccc1)c1ccccc1	8
N/C(=N\OC(=O)Oc1ccccc1)c1ccc(Br)cc1	493*
CCN1/C(=C\c2ccc3cc(C)ccc3[n+]2CC)Sc2cc(C)c(C)cc21	413*
Cc1cccc(-n2c(N)cc(=O)nc2SCC(=O)Nc2nnc(C)s2)c1	-10
CC(=O)c1cn(CC(=O)NCc2ccc3c(c2)OCO3)c2ccccc12	3
Cn1nc(C(=O)NNc2c(F)c(F)cc(F)c2F)c2ccccc2c1=O	0
COc1cccc(/C(O)=C2/C(=O)C(=O)N(CCN3CCOCC3)C2c2cccnc2)c1 (centres undefined)	531*
O=C(CSc1ncn(-c2ccccc2)n1)Nc1nccs1	-8
COc1ccc(-c2nnn(CC(=O)NCc3ccccc3)n2)cc1OC	277
O=[N+]([O-])c1c(C(Cl)Cl)nn(-c2ccc(Cl)cc2)c1N1CCCCC1	6
O=C(OCC#CCSc1nc2ccccc2s1)c1ccco1	191
Cc1ccccc1C(=O)OCCN1CCOCC1	8
CCN(CC)c1ccc(C(=O)NC(=S)N2CCN(Cc3ccc4c(c3)OCO4)CC2)cc1	123
Cc1ccc(-c2nnn(CC(=O)N(CC3CCCO3)C(C(=O)NC3CCCC3)c3ccc(O)cc3)n2)o1 (centres undefined)	7
CC(C)c1ccc(NC2(C#N)C(=O)Nc3ccccc32)cc1 (centres undefined)	81*
CCN(CC)CC#CC(OC)(c1ccccc1)c1ccccc1	-7
Cn1c(SCC(=O)NCc2ccco2)nnc1-c1ccc(S(=O)(=O)N2CCOCC2)cc1	-6
COc1cc(/C(C)=N/N2CCOCC2)cc(OC)c1OC	0
Cc1ccc(/C(O)=C2/C(=O)C(=O)N(CCN3CCOCC3)C2c2ccccn2)cc1 (centres undefined)	850*
SMILES	INS promoter act
O=C(CC1Sc2ccccc2NC1=O)c1ccc(Br)cc1 (centres undefined)	8
O=C1C(CCS(=O)c2ccccc2)C(=O)N(c2ccccc2)N1c1ccccc1 (centres undefined)	195
Cc1ccc(C(=O)NCc2ccco2)cc1S(=O)(=O)N1CCOCC1	5
COc1ccccc1/C(C)=N/NC(=S)NCc1ccccc1	-8
COc1ccc(S(=O)(=O)N(C)CC(=O)N2CCOCC2)cc1	-7
N#Cc1sc2nc(-c3cccs3)cc(-c3ccccc3)c2c1N	0
CC(c1ccco1)N(C(=O)c1ccc(C#N)cc1)c1ccccn1 (centres undefined)	-7
CCCCC1CCC(C(=O)NCc2ccc3c(c2)OCO3)CC1 (centres undefined)	-3
Cc1ccc(CN2CCN(C(=O)c3ccco3)CC2)cc1	422*
Cn1c(=O)c(NCCc2ccccc2)c2c3c(cccc31)C(=O)c1ccccc1-2	170*[may fluoresce]
Cn1nnnc1SCC(=O)Nc1ccccc1[N+](=O)[O-]	0
CN(C)C=NC(=O)c1cc(C(=O)c2ccc(C(C)(C)C)cc2)c[nH]1	0
O=C1/C(=C/c2ccc(F)cc2)CCC1C1CCCC1 (centres undefined)	442*
O=C(Nc1cc2c(cc1Cl)OCCCO2)c1ccccc1	-4
CCN(CC)c1ccc(/C=C(/C#N)c2nc3ccc(C)cc3[nH]2)c(OC(C)C)c1	245*
Cc1ccc(S(=O)(=O)Nc2ccc(N3CCOCC3)cc2)cc1	81*
COc1ccc(C(OCC2CO2)c2ccc(OC)cc2)cc1 (centres undefined)	-77
Cc1cc(=O)oc(C)c1C(=O)NCc1ccco1	-9
Cc1ccc(S(=O)(=O)N(CCC(=O)O)c2ccccc2)cc1	-64
COC(=O)CCN(C(=O)c1cc([N+](=O)[O-])cc([N+](=O)[O-])c1)c1ccccn1	0
CCNC(=O)COC(=O)CNC(=O)c1cc(Cl)cc([N+](=O)[O-])c1	-5
O=C(/C=C/c1c(Cl)cccc1Cl)NCCc1ccccc1	9
Cc1c(C(=O)O)sc2nc3n(c(=O)c12)CCC3	0
Cc1cccc(NC(=O)CSc2nnc(-c3ccc(S(=O)(=O)N4CCOCC4)cc3)n2C)c1	10
CCOc1ccc(NC(=O)Nc2cc(C)ccc2F)cc1	-7
SMILES	INS promoter act
COc1ccc(C(=O)CSc2nnc(CNC(=O)c3ccc(OC)cc3)n2C)cc1	3
Cc1ccc(C(=O)N/C(=C\c2cccs2)C(=O)NC2CCCCC2)cc1	400*
COc1ccc(N2C(=O)N(Cc3ccccc3F)c3ccccc3S2(=O)=O)cc1	136
Cc1ccccc1N1C(S)=C(C#N)C(=O)NC12CCCCC2	-3
O=C(CSc1ncn[nH]1)Nc1ccc(Br)cc1F	-9
CC(C)NC(=O)Cn1c(SCC(=O)c2ccc(F)cc2)nc2ccccc21	224
O=C(CSc1nnc(-c2cc3ccccc3cc2O)n1Cc1ccco1)c1ccc(F)cc1	-6

Screening results: PubChem, Columbia University Molecular Screening Center
